# Reference: ChEMBL document CHEMBL5131497, “Design, Synthesis, and Characterization of TNP-2198, a Dual-Targeted Rifamycin-Nitroimidazole Conjugate with Potent Activity against Microaerophilic and Anaerobic Bacterial Pathogens” (J Med Chem, 2022)
# Columns and labels:
# Format in all cases: functional
# Helicobacter pylori [1] = experiment: Antibacterial activity against Helicobacter pylori infected in C57/BL6 mouse assessed as bacterial load in stomach at 10 mg/kg administered twice daily via oral gavage starting from 7 days post inoculation and administered for 7 days (reference value: 5.25 log10CFU); conditions: time 7 day
# Campylobacter gracilis = experiment: Antibacterial activity against Bacteroides gracilis ATCC 33236 MMX 1270
# [2] = test system: Bacteroides thetaiotaomicron; experiment: Antibacterial activity against metronidazole-resistant Bacteroides thetaiotaomicron MMX 3409
# Bacteroides fragilis = experiment: Antibacterial activity against metronidazole-resistant Bacteroides fragilis MMX 3387
# Prevotella disiens [3] = experiment: Antibacterial activity against Prevotella disiens MMX 3457
# Bacteroides uniformis = experiment: Antibacterial activity against Bacteroides uniformis MMX 1277
# Clostridioides difficile [4] = experiment: Antibacterial activity against rifampicin-resistant Clostridium difficile MMX 3587
# Phocaeicola vulgatus = experiment: Antibacterial activity against Bacteroides vulgatus MMX 8348
# Peptostreptococcus sp. = experiment: Antibacterial activity against Peptostreptococcus magnus ATCC 14956
# Helicobacter pylori [5] = experiment: Antibacterial activity against Helicobacter pylori ATCC 700392
# Procedure, shortened: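 Agar dilution per CLSI. Wild-type H. pylori ATCC 700392 (CB1531). Drugs prepared from 100× stocks as 2-fold dilutions in Mueller–Hinton agar with aged (≥2 weeks) sheep blood (5% v/v). Combinations were at 1:1 molar ratio. MIC read after 5 days at 35 °C under microaerobic atmosphere from a campylobacter gas-generating system.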
# Helicobacter pylori [6] = experiment: Antibacterial activity against metronidazole/rifampicin-resistant Helicobacter pylori CB1893 harboring rpoBL525I/D530N/rdxAR16S mutant at 1:1 compound to metronidazole molar ratio measured after 5 days in presence of metronidazole by agar dilution method; conditions: CB1893, 120 h, time 5 day
# Procedure, shortened: (§1)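 Agar dilution per CLSI. Wild-type ATCC 700392 (CB1531) and its derivatives carry defined resistance determinants. Drugs, alone or in 1:1 molar mixtures, were diluted 2-fold from 100× stocks into Mueller–Hinton agar with aged (≥2 weeks) sheep blood (5% v/v). MIC read after 5 days at 35 °C under microaerobic conditions from a campylobacter gas-generating system.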
# Clostridioides difficile [7] = experiment: Antibacterial activity against Clostridioides difficile ATCC 9689
# Helicobacter pylori [8] = experiment: Antibacterial activity against rifampicin-resistant Helicobacter pylori CB1903 harboring rpoBD530V mutant measured after 5 days by agar dilution method; conditions: CB1903, 120 h, time 5 day; procedure, shortened: as §1
# Staphylococcus aureus = experiment: Antibacterial activity against Staphylococcus aureus ATCC 29213
# Helicobacter pylori [9] = experiment: Antibacterial activity against metronidazole/rifampicin-resistant Helicobacter pylori CB1771 harboring rpoBL525I/D530N/rdxAE75stop mutant at 1:1 compound to metronidazole molar ratio measured after 5 days in presence of metronidazole by agar dilution method; conditions: CB1771, 120 h, time 5 day; procedure, shortened: as §1
# Helicobacter pylori [10] = experiment: Antibacterial activity against rifampicin-resistant Helicobacter pylori CB1902 harboring rpoBV149F mutant at 1:1 compound to metronidazole molar ratio measured after 5 days in presence of metronidazole by agar dilution method; conditions: CB1902, 120 h, time 5 day; procedure, shortened: as §1
# Helicobacter pylori [11] = experiment: Antibacterial activity against metronidazole/rifampicin-resistant Helicobacter pylori CB1893 harboring rpoBL525I/D530N/rdxAR16S mutant measured after 5 days by agar dilution method; conditions: CB1893, 120 h, time 5 day; procedure, shortened: as §1
# Helicobacter pylori [12] = experiment: Antibacterial activity against metronidazole/rifampicin-resistant Helicobacter pylori CB1771 harboring rpoBL525I/D530N/rdxAE75stop mutant measured after 5 days by agar dilution method; conditions: CB1771, 120 h, time 5 day; procedure, shortened: as §1
# Helicobacter pylori [13] = experiment: Antibacterial activity against rifampicin-resistant Helicobacter pylori CB1903 harboring rpoBD530V mutant at 1:1 compound to metronidazole molar ratio measured after 5 days in presence of metronidazole by agar dilution method; conditions: CB1903, 120 h, time 5 day; procedure, shortened: as §1
# Helicobacter pylori [14] = experiment: Antibacterial activity against rifampicin-resistant Helicobacter pylori CB1614 harboring rpoBL525I/D530N mutant measured after 5 days by agar dilution method; conditions: CB1614, 120 h, time 5 day; procedure, shortened: as §1
# Helicobacter pylori [15] = experiment: Antibacterial activity against rifampicin-resistant Helicobacter pylori CB1902 harboring rpoBV149F mutant measured after 5 days by agar dilution method; conditions: CB1902, 120 h, time 5 day; procedure, shortened: as §1
# Helicobacter pylori [16] = experiment: Antibacterial activity against rifampicin-resistant Helicobacter pylori CB1614 harboring rpoBL525I/D530N at 1:1 compound to metronidazole molar ratio measured after 5 days in presence of metronidazole by agar dilution method; conditions: CB1614, 120 h, time 5 day; procedure, shortened: as §1
# Helicobacter pylori [17] = experiment: Antibacterial activity against metronidazole-resistant Helicobacter pylori CB1573 harboring rdxAR16S mutant at 1:1 compound to metronidazole molar ratio measured after 5 days in presence of metronidazole by agar dilution method; conditions: CB1573, 120 h, time 5 day; procedure, shortened: as §1
# Helicobacter pylori [18] = experiment: Antibacterial activity against metronidazole-resistant Helicobacter pylori CB1573 harboring rdxAR16S mutant measured after 5 days by agar dilution method; conditions: CB1573, 120 h, time 5 day; procedure, shortened: as §1
# Clostridioides difficile [19] = experiment: Antibacterial activity against Clostridioides difficile BAA 1382
# Clostridioides difficile [20] = experiment: Antibacterial activity against fluoroquinolone-resistant Clostridioides difficile CB1939 at 1:1 compound to metronidazole molar ratio measured after 3 days in presence of metronidazole; conditions: CB1939, 72 h, time 3 day
# Prevotella bivia = experiment: Antibacterial activity against Prevotella bivia ATCC 29303/MMX 5718
# Gardnerella vaginalis [21] = experiment: Antibacterial activity against Gardnerella vaginalis ATCC 49145
# Clostridioides difficile [22] = experiment: Antibacterial activity against fluoroquinolone-resistant Clostridioides difficile CB1941 harboring gyrAD71Y/T82A mutant at 1:1 compound to metronidazole molar ratio measured after 3 days in presence of metronidazole; conditions: CB1941, 72 h, time 3 day
# Actinomyces naeslundii = experiment: Antibacterial activity against Actinomyces naeslundii ATCC 1210
# Clostridioides difficile [23] = experiment: Antibacterial activity against Clostridioides difficile clinical isolate China
# Prevotella intermedia = experiment: Antibacterial activity against Prevotella intermedia ATCC 25611 MMX 3002
# Clostridioides difficile [24] = experiment: Antibacterial activity against rifampicin-resistant Clostridioides difficile CB1934 harboring rpoBQ489K mutant measured after 3 days; conditions: CB1934, 72 h, time 3 day
# [25] = test system: Porphyromonas asaccharolytica; experiment: Antibacterial activity against metronidazole-resistant Prevotella asaccharolytica MMX 3552
# Veillonella parvula = experiment: Antibacterial activity against Veillonella parvula ATCC 17745 MMX 1272
# Bifidobacterium longum = experiment: Antibacterial activity against Bifidobacterium longum ATCC 15707
# Clostridioides difficile [26] = experiment: Antibacterial activity against rifampicin-resistant Clostridioides difficile harboring rpoBQ489K mutant
# Fusobacterium nucleatum = experiment: Antibacterial activity against Fusobacterium nucleatum ATCC 25586
# Clostridioides difficile [27] = experiment: Antibacterial activity against rifampicin/fluoroquinolone-resistant Clostridioides difficile CB1940 harboring rpoBQ489K/gyrAA118S mutant at 1:1 compound to metronidazole molar ratio measured after 3 days in presence of metronidazole; conditions: CB1940, 72 h, time 3 day
# Clostridioides difficile [28] = experiment: Antibacterial activity against fluoroquinolone-resistant Clostridioides difficile CB1941 harboring gyrAD71Y/T82A mutant measured after 3 days; conditions: CB1941, 72 h, time 3 day
# Helicobacter pylori [29] = experiment: Antibacterial activity against Helicobacter pylori clinical isolate China
# Gardnerella vaginalis [30] = experiment: Antibacterial activity against Gardnerella vaginalis ATCC 14018
# Clostridioides difficile [31] = experiment: Antibacterial activity against rifampicin-resistant Clostridioides difficile CB1934 harboring rpoBQ489K mutant at 1:1 compound to metronidazole molar ratio measured after 3 days in presence of metronidazole; conditions: CB1934, 72 h, time 3 day
# Clostridioides difficile [32] = experiment: Antibacterial activity against rifampicin/fluoroquinolone-resistant Clostridioides difficile CB1940 harboring rpoBQ489K/gyrAA118S mutant measured after 3 days; conditions: CB1940, 72 h, time 3 day
# Helicobacter pylori [33] = experiment: Antibacterial activity against Helicobacter pylori ATCC 700392 at 1:1 compound to metronidazole molar ratio measured after 5 days in presence of metronidazole by agar dilution method; conditions: ATCC 700392, 120 h, time 5 day; procedure, shortened: as §1
# Clostridioides difficile [34] = experiment: Antibacterial activity against rifampicin/fluoroquinolone-resistant Clostridioides difficile CB1942 harboring rpoBQ489K/gyrAD71Y/T82A mutant at 1:1 compound to metronidazole molar ratio measured after 3 days in presence of metronidazole; conditions: CB1942, 72 h, time 3 day
# Clostridioides difficile [35] = experiment: Antibacterial activity against rifampicin/fluoroquinolone-resistant Clostridioides difficile CB1942 harboring rpoBQ489K/gyrAD71Y/T82A mutant measured after 3 days; conditions: CB1942, 72 h, time 3 day
# Prevotella disiens [36] = experiment: Antibacterial activity against Prevotella disiens MMX 3446
# Helicobacter pylori [37] = experiment: Antibacterial activity against Helicobacter pylori clinical isolate USA
compound,measurement,setting,value
CC[C@H]1OC(=O)[C@H](C)[C@@H](O[C@H]2C[C@@](C)(OC)[C@@H](O)[C@H](C)O2)[C@H](C)[C@@H](O[C@@H]2O[C@H](C)C[C@H](N(C)C)[C@H]2O)[C@](C)(OC)C[C@@H](C)C(=O)[C@H](C)[C@@H](O)[C@]1(C)O [CLARITHROMYCIN],Activity,Helicobacter pylori [1],2.85 log10CFU
CCC[C@@H]1C[C@@H](C(=O)N[C@@H]([C@H]2O[C@H](SC)[C@H](O)[C@@H](O)[C@H]2O)[C@H](C)Cl)N(C)C1 [CLINDAMYCIN],MIC,Campylobacter gracilis,0.06 µg/mL
same,MIC,[2],> 64 µg/mL
same,MIC,Bacteroides fragilis,2 µg/mL
same,MIC,Prevotella disiens [3],0.25 µg/mL
same,MIC,Bacteroides uniformis,0.25 µg/mL
same,MIC,Clostridioides difficile [4],8 µg/mL
same,MIC,Phocaeicola vulgatus,0.25 µg/mL
same,MIC,Peptostreptococcus sp.,1 µg/mL
CO[C@H]1/C=C/O[C@@]2(C)Oc3c(C)c(O)c4c(c3C2=O)C2=NC3(CCN(CC(C)C)CC3)NC2=C(NC(=O)/C(C)=C\C=C\[C@H](C)[C@H](O)[C@@H](C)[C@@H](O)[C@@H](C)[C@H](OC(C)=O)[C@@H]1C)C4=O [RIFABUTIN],MIC,Helicobacter pylori [5],0.001 µg/mL
same,MIC,Helicobacter pylori [6],16 µg/mL
same,MIC,Clostridioides difficile [7],0.0001 µg/mL
same,MIC,Helicobacter pylori [8],16 µg/mL
same,MIC,Staphylococcus aureus,0.03 µg/mL
same,MIC,Helicobacter pylori [9],16 µg/mL
same,MIC,Helicobacter pylori [10],2 µg/mL
same,MIC,Helicobacter pylori [11],16 µg/mL
same,MIC,Helicobacter pylori [12],16 µg/mL
same,MIC,Helicobacter pylori [13],1 µg/mL
same,MIC,Helicobacter pylori [14],16 µg/mL
same,MIC,Helicobacter pylori [15],16 µg/mL
same,MIC,Helicobacter pylori [16],2 µg/mL
same,MIC,Helicobacter pylori [17],≤ 0.002 µg/mL
CO[C@H]1/C=C/O[C@@]2(C)Oc3c(C)c(O)c4c(O)c(c(/C=N/N5CCN(C)CC5)c(O)c4c3C2=O)NC(=O)/C(C)=C\C=C\[C@H](C)[C@H](O)[C@@H](C)[C@@H](O)[C@@H](C)[C@H](OC(C)=O)[C@@H]1C [RIFAMPIN],MIC,Helicobacter pylori [18],0.5 µg/mL
same,MIC,Clostridioides difficile [19],0.001 µg/mL
same,MIC,Clostridioides difficile [20],≤ 0.03 µg/mL
same,MIC,Prevotella bivia,0.5 µg/mL
same,MIC,Clostridioides difficile [7],0.001 µg/mL
same,MIC,Helicobacter pylori [8],> 32 µg/mL
same,MIC,Staphylococcus aureus,0.008 µg/mL
same,MIC,[2],0.5 µg/mL
same,MIC,Gardnerella vaginalis [21],0.5 µg/mL
same,MIC,Clostridioides difficile [22],≤ 0.03 µg/mL
same,MIC,Actinomyces naeslundii,0.03 µg/mL
same,MIC,Helicobacter pylori [10],8 µg/mL
same,MIC,Clostridioides difficile [23],0.06 µg/mL
same,MIC90,Clostridioides difficile [23],≥ 128 µg/mL
same,MIC,Prevotella intermedia,0.12 µg/mL
same,MIC,Clostridioides difficile [24],> 32 µg/mL
same,MIC,[25],0.004 µg/mL
same,MIC,Helicobacter pylori [13],16 µg/mL
same,MIC,Veillonella parvula,4 µg/mL
same,MIC,Bifidobacterium longum,0.5 µg/mL
same,MIC,Clostridioides difficile [26],0.25 µg/mL
same,MIC,Fusobacterium nucleatum,0.5 µg/mL
same,MIC,Clostridioides difficile [27],2 µg/mL
same,MIC,Prevotella disiens [3],0.5 µg/mL
same,MIC,Clostridioides difficile [28],≤ 0.03 µg/mL
same,MIC,Bacteroides uniformis,0.5 µg/mL
same,MIC,Helicobacter pylori [29],≤ 0.06 µg/mL
same,MIC90,Helicobacter pylori [29],0.5 µg/mL
same,MIC,Helicobacter pylori [16],8 µg/mL
same,MIC,Gardnerella vaginalis [30],0.5 µg/mL
same,MIC,Clostridioides difficile [31],2 µg/mL
same,MIC,Clostridioides difficile [32],> 32 µg/mL
same,MIC,Helicobacter pylori [33],0.5 µg/mL
same,MIC,Clostridioides difficile [34],2 µg/mL
same,MIC,Peptostreptococcus sp.,1 µg/mL
same,MIC,Clostridioides difficile [35],> 32 µg/mL
same,MIC,Helicobacter pylori [17],0.25 µg/mL
same,MIC,Prevotella disiens [36],0.12 µg/mL
same,MIC,Helicobacter pylori [37],≥ 0.007 µg/mL
